# Test results taken from article PMC9827907 (Chemmedchem, 2022).
# Like-named read-outs stand apart in the source and are kept apart here.
# What was measured:
# P. falciparum 3D7 = test: In vitro P. falciparum viability assay, 3D7 strain, 72-hour SYBR green; assay type: cell-based, Plasmodium falciparum; conditions: for IC50: Plasmodium falciparum, 3D7, 72 h, read-out: 3D7 IC50
# Procedure, shortened: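 Asexual blood-stage growth inhibition was measured on the 3D7 strain with 72 h exposure to test compound. IC50 values are geometric mean ± SEM of at least two independent experiments.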
# [1] = Metabolic stability study using human liver microsomes; assay type: in vitro ADME; conditions: pooled human liver microsomes
# [2] = test system: P. falciparum clone F8 (PfeEF2 L775F); test: 72 hour concentration-response assay, M5717-selected clone F8; assay type: cell-based, Plasmodium falciparum
# Procedure, shortened: (§1)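 Drug-selected P. falciparum clones carry PfeEF2 point mutations in the chloroquine-resistant Dd2-B2 background and are compared with the parental Dd2-B2 clone. […] Each clone was tested against parent by unpaired t test with Welch's correction.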
# [3] = test system: P. falciparum clone A3 (PfeEF2 Y719C); test: 72 hour concentration-response assay, MMV692140-selected clone A3; assay type: cell-based, Plasmodium falciparum; conditions: vs parental Dd2-B2, Figure 3
# Procedure, shortened: as §1
# [4] = test system: P. falciparum Dd2 (PfeEF2); test: In vitro intraerythrocytic antimalarial activity, lab adapted strain Dd2; assay type: cell-based; conditions: Plasmodium falciparum, DD2, read-out: IC50, Dd2 (PfeEF2)
# Procedure, shortened: (§2)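 Intraerythrocytic asexual-stage activity was measured against laboratory resistant lines, with resistance mutations introduced into a Dd2 wild-type background. Fold shift was taken relative to Dd2 wild type. Strain-matched reference inhibitors were tested on Dd2 wild type and on the mutant lines. Values are means of at least two independent experiments.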
# P. falciparum Dd2 (wt) = test: In vitro intraerythrocytic antimalarial activity, Dd2; assay type: cell-based, Plasmodium falciparum
# [5] = test system: P. falciparum clone D6 (PfeEF2 Y186N); test: 72 hour concentration-response assay, M5717-selected clone D6; assay type: cell-based, Plasmodium falciparum
# Procedure, shortened: as §1
# [6] = test system: P. falciparum clone D3 (PfeEF2 F770L); test: 72 hour concentration-response assay, MMV692140-selected clone D3; assay type: cell-based, Plasmodium falciparum; conditions: IC50 vs Dd2-B2 parent
# Procedure, shortened: as §1
# [7] = test system: P. falciparum clone E5 (PfeEF2 E134D); test: 72 hour concentration-response assay, M5717-selected clone E5; assay type: cell-based, Plasmodium falciparum
# Procedure, shortened: as §1
# [8] = test system: P. falciparum clone G12 (PfeEF2 L507S); test: 72 hour concentration-response assay, MMV692140-selected clone G12; assay type: cell-based, Plasmodium falciparum; conditions: vs parental Dd2-B2, Figure 3
# Procedure, shortened: as §1
# [9] = test system: P. falciparum Dd2 (Pfcytb); test: In vitro intraerythrocytic antimalarial activity, lab adapted strain Dd2; assay type: cell-based, Plasmodium falciparum
# Procedure, shortened: as §2
# [10] = test system: P. falciparum Dd2 (Pfdhodh); test: as above; assay type: cell-based, Plasmodium falciparum
# Procedure, shortened: as §2
# P. falciparum TM90 C2b = test: 72-hour [3H]hypoxanthine incorporation assay, field adapted strain TM90 C2b; assay type: cell-based; conditions: Plasmodium falciparum, TM90, read-out: IC50, TM90 C2b
# Procedure, shortened: (§3)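 Intraerythrocytic asexual-stage activity was measured against field-adapted drug-resistant P. falciparum strains. The drug-sensitive NF54 strain served as the wild-type reference, and fold shift was taken relative to NF54. Chloroquine and artesunate were run as control drugs.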
# P. falciparum K1 = test: 72-hour [3H]hypoxanthine incorporation assay, field adapted strain K1; assay type: cell-based; conditions: Plasmodium falciparum, K1, read-out: IC50, K1
# Procedure, shortened: as §3
# P. falciparum Cam3.I = test: 72-hour [3H]hypoxanthine incorporation assay, field adapted strain Cam3.I; assay type: cell-based; conditions: Plasmodium falciparum, read-out: IC50, Cam3.I
# Procedure, shortened: as §3
# P. falciparum Dd2 = test: 72-hour [3H]hypoxanthine incorporation assay, field adapted strain Dd2; assay type: cell-based; conditions: Plasmodium falciparum, DD2, read-out: IC50, Dd2
# Procedure, shortened: as §3
# P. falciparum 7G8 = test: 72-hour [3H]hypoxanthine incorporation assay, field adapted strain 7G8; assay type: cell-based; conditions: Plasmodium falciparum, 7G8, read-out: IC50, 7G8
# Procedure, shortened: as §3
# [11] = test system: P. falciparum Dd2 (Pfpi4k); test: In vitro intraerythrocytic antimalarial activity, lab adapted strain Dd2; assay type: cell-based, Plasmodium falciparum
# Procedure, shortened: as §2
# [12] = Plasmodium falciparum, DD2, read-out: IC50, Dd2 (wt)
smiles,measurement,setting,value
N#Cc1ccc2c(c1)N(C(=O)C1CCN(c3nnnn3-c3ccccc3)CC1)CCC2 [Compound 22],IC50,P. falciparum 3D7,> 25 µM
"COc1ccc(-n2nnnc2N2CCC(C(=O)N3CCCc4ccccc43)CC2)cc1 [Compound 7, (3,4-Dihydroquinolin-1(2H)-yl)(1-(1-(4-methoxyphenyl)-1H-tetrazol-5-yl)piperidin-4-yl)methanone]",IC50,P. falciparum 3D7,0.9 ± 0.14 µM
same,microsomal CLint at 1 µM,[1],521 µL/min/mg
O=C(C1CCN(c2nnnn2-c2ccc(F)cc2)CC1)N1CCOc2ccccc21 [Compound 30],IC50,P. falciparum 3D7,8.9 ± 1.4 µM
same,microsomal CLint at 1 µM,[1],83 µL/min/mg
O=C(NCCN1CCCC1)c1cc(-c2ccc(CN3CCOCC3)cc2)nc2ccc(F)cc12 [Compound M5717],"Fold shift, clone F8",[2]; IC50 vs Dd2-B2 parent,3100x fold
same,IC50,"[2]; Plasmodium falciparum, 72 h, read-out: IC50, clone F8",0.66 µM
same,Cross resistance of compound 2-selected clone A3,[3],not cross‐resistant
same,IC50,[4],3.1 µM
same,IC50,P. falciparum Dd2 (wt); [12],0.002 µM
same,"Fold shift, clone D6",[5]; IC50 vs Dd2-B2 parent,14700x fold
same,IC50,"[5]; Plasmodium falciparum, D6, 72 h, read-out: IC50, clone D6",3.1 µM
same,"Fold shift, clone D3",[6],1.6 fold
same,"Fold shift, clone E5",[7]; IC50 vs Dd2-B2 parent,27x fold
same,IC50,"[7]; Plasmodium falciparum, 72 h, read-out: IC50, clone E5",0.0058 µM
same,Cross resistance of compound 2-selected clone G12,[8],not cross‐resistant
COc1cc2[nH]c(C)c(-c3ccc(Oc4ccc(OC(F)(F)F)cc4)cc3)c(=O)c2cc1Cl [ELQ300],IC50,"[9]; read-out: IC50, Dd2 (Pfcytb), reference compound",0.254 µM
same,"fold shift, Dd2 (Pfcytb)",[9]; vs Dd2 (wt),13 fold
same,IC50,"P. falciparum Dd2 (wt); read-out: IC50, Dd2 (wt), reference compounds",0.019 µM
COc1ccc(-n2nnnc2N2CCC(C(=O)N3CCCc4c(Cl)cccc43)CC2)cc1 [Compound 31],IC50,P. falciparum 3D7,0.7 ± 0.1 µM
same,microsomal CLint at 1 µM,[1],> 400 µL/min/mg
Cc1cc(Nc2ccc(S(F)(F)(F)(F)F)cc2)n2nc(C(C)(F)F)nc2n1 [DSM265],IC50,"[10]; Plasmodium falciparum, DD2, read-out: IC50, Dd2 (Pfdhodh)",0.143 µM
same,"fold shift, Dd2 (Pfdhodh)",[10]; vs Dd2 (wt),18 fold
same,IC50,P. falciparum Dd2 (wt); [12],0.008 µM
CCN(CC)CCCC(C)Nc1ccnc2cc(Cl)ccc12 (centres unmarked) [Chloroquine],IC50,P. falciparum TM90 C2b,0.14 µM
same,IC50,P. falciparum K1,0.2 µM
same,IC50,P. falciparum Cam3.I,0.18 µM
same,IC50,P. falciparum Dd2,0.16 µM
same,IC50,P. falciparum 7G8,0.08 µM
"O=C(C1CCN(c2nnnn2-c2ccc(N3CCCC3)cc2)CC1)N1CCCc2c(F)cccc21 [Compound 36, (5-fluoro-3,4-dihydroquinolin-1(2H)-yl)(1-(1-(4-(pyrrolidin-1-yl)phenyl)-1H-tetrazol-5-yl)piperidin-4-yl)methanone]",IC50,P. falciparum 3D7,0.066 ± 0.008 µM
same,improvement of antimalarial asexual blood stage in vitro potency,"P. falciparum 3D7; relative to hit compound 2, 72-hour 3D7 assay",30 fold
same,microsomal CLint at 1 µM,[1],> 400 µL/min/mg
"O=C(C1CCN(c2nnnn2C2CCCC2)CC1)N1CCCc2ccccc21 [Compound 28, (1-(1-cyclopentyl-1H-tetrazol-5-yl)piperidin-4-yl)(3,4-dihydroquinolin-1(2H)-yl)methanone]",IC50,P. falciparum 3D7,3.3 ± 0.48 µM
same,microsomal CLint at 1 µM,[1],> 400 µL/min/mg
"O=C(C1CCN(c2nnnn2-c2ccccc2)CC1)N1CCCc2c(Cl)cccc21 [Compound 17, (5-Chloro-3,4-dihydroquinolin-1(2H)-yl)(1-(1-phenyl-1H-tetrazol-5-yl)piperidin-4-yl)methanone]",IC50,P. falciparum 3D7,0.6 ± 0.09 µM
C[C@H]1[C@H](OC(=O)CCC(=O)O)O[C@@H]2O[C@@]3(C)CC[C@H]4[C@H](C)CC[C@@H]1[C@@]24OO3 [Artesunate],IC50,P. falciparum TM90 C2b,0.005 µM
same,IC50,P. falciparum K1,0.002 µM
same,IC50,P. falciparum Cam3.I,0.011 µM
same,IC50,P. falciparum Dd2,0.006 µM
same,IC50,P. falciparum 7G8,0.002 µM
COc1ccc(-n2nnnc2N2CCC(C(=O)N3CCOc4c(Cl)cccc43)CC2)cc1 [Compound 32],IC50,P. falciparum 3D7,3.6 ± 1.2 µM
same,microsomal CLint at 1 µM,[1],78 µL/min/mg
"O=C(C1CCN(c2nnnn2-c2ccccc2)CC1)N1CCCc2cc(Cl)ccc21 [Compound 20, (6-Chloro-3,4-dihydroquinolin-1(2H)-yl)(1-(1-phenyl-1H-tetrazol-5-yl)piperidin-4-yl)methanone]",IC50,P. falciparum 3D7,> 25 µM
"CC(C)n1nnnc1N1CCC(C(=O)N2CCCc3ccccc32)CC1 [Compound 27, (3,4-Dihydroquinolin-1(2H)-yl)(1-(1-isopropyl-1H-tetrazol-5-yl)piperidin-4-yl)methanone]",IC50,P. falciparum 3D7,5.6 ± 0.92 µM
same,microsomal CLint at 1 µM,[1],135 µL/min/mg
O=C(C1CCN(c2nnnn2-c2ccc(N3CCCC3)cc2)CC1)N1CCCc2c(Cl)cccc21 [Compound 33],IC50,P. falciparum 3D7,0.11 ± 0.01 µM
same,microsomal CLint at 1 µM,[1],> 400 µL/min/mg
"O=C(C1CCN(c2nnnn2-c2ccccc2)CC1)N1CCCc2ccc(Cl)cc21 [Compound 23, (7-Chloro-3,4-dihydroquinolin-1(2H)-yl)(1-(1-phenyl-1H-tetrazol-5-yl)piperidin-4-yl)methanone]",IC50,P. falciparum 3D7,> 25 µM
"O=C(C1CCN(c2nnnn2-c2ccccc2)CC1)N1CCCc2cnccc21 [Compound 25, (3,4-Dihydro-1,6-naphthyridin-1(2H)-yl)(1-(1-phenyl-1H-tetrazol-5-yl)piperidin-4-yl)methanone]",IC50,P. falciparum 3D7,10.8 ± 0.65 µM
"Cc1ccccc1-n1nnnc1N1CCC(C(=O)N2CCCc3ccccc32)CC1 [Compound 8, (3,4-Dihydroquinolin-1(2H)-yl)(1-(1-(o-tolyl)-1H-tetrazol-5-yl)piperidin-4-yl)methanone]",IC50,P. falciparum 3D7,1.4 ± 0.02 µM
O=C(C1CCN(c2nnnn2C2CCCCC2)CC1)N1CCCc2ccccc21 [Compound 29],IC50,P. falciparum 3D7,3.5 ± 0.02 µM
same,microsomal CLint at 1 µM,[1],> 400 µL/min/mg
"O=C(C1CCN(c2nnnn2-c2ccccc2)CC1)N1CCCc2ncccc21 [Compound 24, (3,4-Dihydro-1,5-naphthyridin-1(2H)-yl)(1-(1-phenyl-1H-tetrazol-5-yl)piperidin-4-yl)methanone]",IC50,P. falciparum 3D7,10.2 ± 0.75 µM
O=C(C1CCN(c2nnnn2-c2ccc(N3CCCC3)cc2)CC1)N1CCOc2c(Cl)cccc21 [Compound 34],IC50,P. falciparum 3D7,1.6 ± 0.081 µM
same,microsomal CLint at 1 µM,[1],296 µL/min/mg
O=C(C1CCN(c2nnnn2-c2ccc(OC(F)(F)F)cc2)CC1)N1CCCc2ccccc21 [Compound 9],IC50,P. falciparum 3D7,5.5 ± 0.86 µM
CS(=O)(=O)c1ccc(-c2cnc(N)c(-c3ccc(C(F)(F)F)nc3)c2)cc1 [MMV390048],IC50,P. falciparum Dd2 (wt); [12],0.0212 µM
same,IC50,"[11]; Plasmodium falciparum, DD2, read-out: IC50, Dd2 (Pfpi4k)",0.102 µM
same,"fold shift, Dd2 (Pfpi4k)",[11]; vs Dd2 (wt),4.8 fold
